Assay results gathered from unrelated publications.
Compare with care: the assays were run in different laboratories.
Target: Serine/threonine-protein kinase Nek2 (NEK2, Homo sapiens, UniProt P51955)
Sequence (P51955 1-445, as in one of the studies): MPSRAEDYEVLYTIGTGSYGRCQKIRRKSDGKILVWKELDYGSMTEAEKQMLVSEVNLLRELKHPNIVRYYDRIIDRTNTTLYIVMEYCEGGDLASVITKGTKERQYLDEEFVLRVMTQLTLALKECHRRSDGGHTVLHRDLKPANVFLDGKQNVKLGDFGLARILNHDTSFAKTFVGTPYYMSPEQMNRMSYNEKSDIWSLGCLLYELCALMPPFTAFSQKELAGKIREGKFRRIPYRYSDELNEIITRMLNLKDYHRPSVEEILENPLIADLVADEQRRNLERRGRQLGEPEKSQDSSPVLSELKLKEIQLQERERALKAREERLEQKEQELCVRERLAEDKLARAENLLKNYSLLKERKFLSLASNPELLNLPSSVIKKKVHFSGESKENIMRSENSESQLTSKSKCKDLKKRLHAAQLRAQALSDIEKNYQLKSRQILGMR

CCCOc1ccc(OC)c(F)c1C(=O)c1ccc(C(=O)N[C@@H]2CNC[C@H]2NC(=O)c2ccc3[nH]ncc3c2)cc1
remaining activity (enzyme activity; inhibitor; 10 µM): 66%

CCN(CC)CCNC(=O)c1c(C)[nH]c(/C=C2\C(=O)Nc3ccc(F)cc32)c1C
inhibition (enzyme activity; inhibitor; 10 µM): 28%

CN1CCC2(CC1)NC(=O)c1c(c3ccc(Cl)c(Cl)c3n1C)C2C#N (racemic)
ΔTm (thermal stability; DSF; 10 µM): 0.1 °C

Nc1cnc(N2CCc3cc(S(=O)(=O)Nc4c(F)cc(Cl)cc4F)cc(N4CCCC4=O)c32)nc1
remaining binding (cell-free assay; competition with immobilised ligand; 1 µM): 89%

CN(C)C1CCN(CC#Cc2nn(C3CCCC3)c3nc(NCc4ccccc4)ncc23)C1 (stereo not shown)
inhibition (enzyme activity; inhibitor; FRET; 0.1 µM): 2%

CCCS(=O)(=O)Nc1ccc(F)c(C(=O)c2c[nH]c3ncc(-c4ccc(Cl)cc4)cc23)c1F
inhibition (enzyme activity; inhibitor; 1 µM): < 20%

CC(C)(C)c1nc2c(s1)c1nc(N)ncc1c1ccc(NS(=O)(=O)c3c(F)cccc3F)c(F)c12
remaining activity (enzyme activity; inhibitor; radiometric; 1 µM): 103%

CSc1nc(C)c(-c2ccnc(Nc3ccc(N4CCOCC4)cc3)c2)[nH]1
inhibition (enzyme activity; inhibitor; 10 µM): 20%

FC(F)(F)Oc1cccc(-c2cnc3ccc(-c4ccncc4)nn23)c1
activity vs control (enzyme activity; inhibitor; radiometric; 1 µM): 91%

CC(=O)Nc1c(C(C)=O)c(=O)n(C)c2nc(-c3ccc(Cl)cc3Cl)c(-c3ccc(Cl)cc3)cc12
remaining binding (cell-free assay; competition with immobilised ligand; 1 µM): 100%

Cn1c2c(Cl)c(Cl)ccc2c2cn[nH]c(=O)c21
ΔTm (thermal stability; DSF; 10 µM): -0.6 °C

COc1ccc2c(c1)O[C@H](c1ccc(OC)c(OC)c1)C[C@@H]2NC(=O)C1(c2ccc3c(c2)OC(F)(F)O3)CC1
remaining binding (cell-free assay; competition with immobilised ligand; 1 µM): 100%

O=C1Nc2ccc(Cl)cc2C1=Cc1cc(Cl)c(O)c(Cl)c1
remaining signal (cell-free assay; 0.5 µM): 86%

CCN(CC)c1ccc(C2=NNC(=O)CC2C)cc1[N+](=O)[O-] (stereo not shown)
remaining activity (enzyme activity; inhibitor; 10 µM): 91%

Cc1ccc(NC(=O)c2ccc(CN3CCN(C)CC3)cc2)cc1Nc1nc(-c2cccnc2)cs1
remaining signal (cell-free assay; 0.5 µM): 96.7%

Cc1sc(C(=O)NC2COC2)cc1-n1cc(NC(=O)Nc2c(F)cccc2Cl)cn1
remaining activity (enzyme activity; inhibitor; 10 µM): 88%

CCC(=N\O)/C(C)=C/c1ccc(F)cc1
remaining binding (cell-free assay; competition with immobilised ligand; 1 µM): 100%

COc1cc(Cl)c(C(=O)N[C@@H](CN[C@H]2CC[C@@H](N)CC2)Cc2ccc(C#N)cc2)cc1-c1ccc(CN[C@H](C)c2ccc(C)cc2)o1
remaining activity (enzyme activity; inhibitor; 1 µM): 114%

Cc1ccc(C(=O)NCc2ccsc2)cc1C#Cc1cn(C(C)C)c2ncnc(N)c12
activity vs control (enzyme activity; inhibitor; 1 µM): 111%
